sEH inhibitor: soluble epoxide hydrolase inhibitors, primary screen, biochemical, human sEH; inhibition, % at 2 µM; actives 0.34% (n = 91,000); recombinant human sEH enzymatic activity assay; Bifunctional epoxide hydrolase 2 (Homo sapiens), P34913; AID 707, 2007; in the data active means inhibition above about 80%
Target sequence (P34913 whole entry, looked up): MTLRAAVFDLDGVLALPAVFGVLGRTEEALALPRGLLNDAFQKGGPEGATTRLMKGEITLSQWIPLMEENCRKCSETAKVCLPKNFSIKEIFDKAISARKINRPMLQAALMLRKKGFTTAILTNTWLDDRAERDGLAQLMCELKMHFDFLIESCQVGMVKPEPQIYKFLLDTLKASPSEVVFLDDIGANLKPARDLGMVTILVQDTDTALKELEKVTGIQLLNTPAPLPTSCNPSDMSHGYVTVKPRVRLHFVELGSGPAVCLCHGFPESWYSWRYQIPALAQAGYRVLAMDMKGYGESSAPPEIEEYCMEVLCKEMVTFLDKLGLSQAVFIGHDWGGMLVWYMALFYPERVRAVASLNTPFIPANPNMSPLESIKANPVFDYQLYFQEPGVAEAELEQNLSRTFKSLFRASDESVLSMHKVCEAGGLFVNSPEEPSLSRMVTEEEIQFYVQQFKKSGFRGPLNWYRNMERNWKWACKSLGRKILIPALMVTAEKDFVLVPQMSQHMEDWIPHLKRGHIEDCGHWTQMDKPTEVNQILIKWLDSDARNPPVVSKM
Measles CPE: compounds protecting cells from measles virus cytopathic effect, primary screen, measles RdRp inhibitor project, single point, MLSMR library, absorbance | actives 1.5% (n = 140,000) | protection (pct of control), % at 4 µM | Measles virus-infected cells, CPE protection; in the data active means protection mostly above about 24%, no sharp cut-off; inactive means mostly below about 26%
Yeast growth inh: growth inhibitors of yeast BB579 in restrictive medium, primary screen, yeast lifespan-shortening project, S. cerevisiae | OD615, 48 h | inhibition, % at 10 µM | actives 0.51% (n = 140,000);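 active means inhibition above a set limit, 3 SD over the mean compound inhibition, cut at about 44% in these data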
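Test system: Saccharomyces cerevisiae DeaD strain BB579, replicative lifespan model yeast | Buffer or medium: Restrictive CSMM-D medium | Doses: One dose, 10 µM compound with 0.25% DMSO | Incubation: 48 h exposure, 30 °C | Detection: Culture absorbance at 615 nm | Control set: Amphotericin B at 10 µg/mL as positive control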
sEH act: soluble epoxide hydrolase activators, primary screen, biochemical, human sEH; Bifunctional epoxide hydrolase 2 (Homo sapiens), P34913; purified human sEH enzymatic activity, activator screen; activation, % at 2 µM; actives 0.04% (n = 91,000); AID 717, 2007; in the data active means activation above about 37%
Yeast life ext: compounds extending yeast replicative lifespan, primary screen, S. cerevisiae, OD615; actives 0.68% (n = 130,000); inhibition of the nicotinamide effect, % at 10 µM; S. cerevisiae growth with nicotinamide; deaD strain in restrictive glucose medium;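 active means inhibition above a set limit, placed 3 SD over the median of all compounds, cut at about 26% in these data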;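 further: 0% = nicotinamide-treated wells and 100% = cells grown without nicotinamide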
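Buffer or medium: CSMM-D glucose medium, restrictive; test system: modified budding yeast, DeaD strain; compound: single dose 10 µM compound, 0.25% DMSO; schedule: culture preincubation 4 h, compound exposure 48 h, both 30 °C; detection: optical density (absorbance) at 615 nm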
SDO1 yeast rescue: growth rescue of sdo1-depleted yeast, primary screen, S. cerevisiae, bone marrow failure model; S. cerevisiae sdo1-depleted JHY4D growth rescue, OD600 30 h; active compounds read high; pdr5 snq2 efflux-pump mutant strain; z-score at 10 µM; actives 0.21% (n = 140,000); AID 817, 2007;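 active means z-score above 3 at both the 24 hr and the 30 hr optical density reads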;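 further: z-score against mean and SD of all compound wells on the same plate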
SDO1 rescue DR: SDO1-depleted yeast growth rescue, concentration-response, diseases of bone marrow failure, JHY4D, OD600 | S. cerevisiae JHY4D (SDO1-depleted) growth rescue, 30 h; active compounds read high; efflux-deficient strain, SNQ2 and PDR5 mutated | OD recovery (concentration not given with the values) | actives 44% (n = 440) | shares compounds with SDO1 yeast rescue;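 active means yeast growth recovered at 30 hours, either rising with dose fitted slope above 0.001 or with average optical density gain above 0.07, some results past the limit were not filed as active; inactive means growth falling with dose or no effect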;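 further: gain in OD600 from 0 h to 30 h averaged across all seven doses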
Starred values were filed as active, the others as inactive; nt = no result given. Hits are enriched below; roughly 3% of the tested compounds scored in any of these assays.

SMILES	sEH inhibitor	Measles CPE	Yeast growth inh	sEH act	Yeast life ext	SDO1 yeast rescue	SDO1 rescue DR
O=C(Oc1ccc2cc(Br)ccc2c1)c1cccnc1	3.7	0.8	-17.4	-3.3	-2.0	-1.41	nt
COC(=O)Cn1cc(/C=N/NC(=O)c2ccc(C#N)cc2F)c2ccccc21	-14.2	6.0	-43.1	17.1	-12.0	4.05*	0.0694
NC(=O)C1CCN(C(=O)c2ccc(NC3=NC4CS(=O)(=O)CC4S3)cc2)CC1 (stereo not drawn)	nt	4.0	-23.2	nt	7.5	-0.46	nt
COC(=O)C1C(=O)c2c([nH]c(C(=O)OC3CCCC3C)c2C)CC1C (stereo not drawn)	nt	24.7	-63.9	nt	0.9	-1.2	nt
Cc1cc(C)c(C)c(C(=O)CSc2nnc(C)c(=O)[nH]2)c1C	-2.0	3.9	-22.8	1.8	-9.0	-0.35	nt
C[C@]12CC[C@@H]3c4ccc(O)cc4CC[C@H]3[C@@H]1C[C@@H](O)[C@@H]2O	nt	8.0	-28.2	nt	3.1	-0.22	nt
CCc1cc(=O)oc2cc(OC(C)C(=O)O)c(Cl)cc12 (stereo not drawn)	nt	6.5	-12.1	nt	-22.8	3.07*	0.0919*
COc1ccccc1/C=C/C(=O)NC(=S)Nc1ccc(S(=O)(=O)N(C)c2ccccc2)cc1	12.0	4.6	-33.2	-9.5	17.2	2.02	0.0473
Cc1ccc(C(=O)NCC(=O)OCC(=O)c2ccc3c(c2)OCCO3)cc1C	-0.2	24.7	-20.9	1.0	-13.6	3.06*	0.0571
COc1ccc2cc3cc(C(=O)Nc4ccc5c(c4)OCCO5)oc3nc2c1	-7.8	34.5	-4.8	4.7	-1.9	0.91	0.0572
CCCCOC(=O)NC1CCS(=O)(=O)C1 (stereo not drawn)	-0.1	13.2	-35.0	2.1	-1.4	-0.08	nt
CCC(C)[C@H](NC(=O)NCCCN1CCOCC1)C(=O)OC (stereo partly drawn)	-11.1	12.0	-6.0	9.8	-5.9	5.59*	0.065
CCN(CC)C(=O)N1CCn2c(nc3ccccc32)C1	-3.2	19.6	-21.7	6.3	nt	0.61	nt
C=CC[C@@H]1Cc2c(Br)ccc(Br)c2[C@@H](CC=C)N1	nt	10.5	-29.1	nt	3.5	6.52*	0.104*
O=C(CSc1nnc(-c2ccc(S(=O)(=O)N3CCCC3)cc2)o1)NCc1ccco1	36.9	17.7	-23.7	-36.0	-3.5	2.59	0.0376
CCOC(=O)CSC1=C(C#N)C(c2ccccc2Cl)C(C(=O)OC)C(=O)N1 (stereo not drawn)	-14.6	4.0	-1.9	15.2	-11.5	-0.3	nt
CCn1c(=O)n(CC)c2cc([N+](=O)[O-])ccc21	-13.2	2.1	-23.9	14.1	-6.6	1.08	nt
CC(Oc1ccc(C(C)(C)C)cc1)c1ccnc2nc(/N=C/N(C)C)nn12 (stereo not drawn)	10.8	13.9	-17.4	-8.3	-2.8	-0.51	nt
COC(=O)c1c(C(=O)OC)c2cc(C)ccn2c1Cl	-12.3	8.7	-10.5	12.4	-28.5	10.6*	0.0837*
COc1ccc(C(C2C(=O)CC(C)(C)CC2=O)C2C(=O)CC(C)(C)CC2=O)cc1COCC(F)(F)F	nt	12.6	-11.7	nt	7.9	14.4*	0.0817*
COc1ccc(-c2cc(C(F)(F)F)nc(SCC(=O)Nc3cc(C)on3)n2)cc1	14.3	4.2	-40.0	-11.2	-10.6	1.53	0.0841*
CC(OC(=O)c1c2c(nc3ccccc13)/C(=C\c1ccc3c(c1)OCO3)CCC2)C(=O)Nc1ccc(S(N)(=O)=O)cc1 (stereo not drawn)	nt	8.2	-15.8	nt	-4.7	1.46	0.0846*
N#C/C(=C\Nc1ccccc1O)c1nc2ccccc2o1	nt	6.7	0.2	nt	-6.4	-1.53	nt
Cc1ccc2nc(Cl)c(/C=N/NC(=O)[C@H]3C[C@@H]3c3ccccc3)cc2c1	nt	10.1	-6.4	nt	-5.4	-1.31	nt
CCCc1nn(C)c(C(=O)Nc2ccc3ccccc3c2)c1Cl	nt	18.1	-28.1	nt	-0.3	4.12*	0.0962*
CCN(CC)S(=O)(=O)c1cccc(C(=O)N/N=C/c2ccc(O)c(O)c2O)c1	nt	24.3	16.0	nt	-7.8	-1.05	nt
